Measurements taken from ChEMBL document CHEMBL1125005, “Synthesis, biological profile, and quantitative structure-activity relationship of a series of novel 3-hydroxy-3-methylglutaryl coenzyme A reductase inhibitors” (J Med Chem, 1990).

What was measured:
[1] = biological target: T1, 3-hydroxy-3-methylglutaryl-coenzyme A reductase (Rattus norvegicus, UniProt P51639); assay: In vitro inhibitory activity was measured against rat liver HMG-CoA reductase
T1 sequence (P51639 whole entry): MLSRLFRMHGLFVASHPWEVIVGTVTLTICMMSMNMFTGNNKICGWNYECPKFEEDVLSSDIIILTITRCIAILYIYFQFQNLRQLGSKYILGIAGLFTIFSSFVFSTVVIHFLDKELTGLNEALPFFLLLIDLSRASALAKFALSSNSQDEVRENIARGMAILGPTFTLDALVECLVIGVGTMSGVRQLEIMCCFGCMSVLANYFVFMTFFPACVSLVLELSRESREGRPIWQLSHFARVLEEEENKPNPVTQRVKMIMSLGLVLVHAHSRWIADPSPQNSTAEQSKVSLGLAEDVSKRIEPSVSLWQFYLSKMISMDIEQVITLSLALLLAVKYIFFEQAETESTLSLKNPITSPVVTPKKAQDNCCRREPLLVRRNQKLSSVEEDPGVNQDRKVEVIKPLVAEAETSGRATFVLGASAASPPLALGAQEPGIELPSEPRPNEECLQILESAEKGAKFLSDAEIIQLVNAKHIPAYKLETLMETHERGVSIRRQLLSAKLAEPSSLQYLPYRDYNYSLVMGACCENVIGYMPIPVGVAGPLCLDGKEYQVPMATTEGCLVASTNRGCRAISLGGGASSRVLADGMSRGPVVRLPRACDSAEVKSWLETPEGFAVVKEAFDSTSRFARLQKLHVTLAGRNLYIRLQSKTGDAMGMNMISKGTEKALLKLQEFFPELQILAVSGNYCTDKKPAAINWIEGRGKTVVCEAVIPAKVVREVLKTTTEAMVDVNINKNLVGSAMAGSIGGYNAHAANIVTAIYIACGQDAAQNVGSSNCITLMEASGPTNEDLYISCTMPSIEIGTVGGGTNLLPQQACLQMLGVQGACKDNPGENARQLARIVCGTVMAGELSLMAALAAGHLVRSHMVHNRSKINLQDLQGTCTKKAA
Procedure, shortened: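 Enzyme: intact, fully activated rat liver microsomal HMG-CoA reductase, 50–100 μg protein in buffer A (50 mM imidazole HCl, 250 mM NaCl, 1 mM EDTA, 1 mM EGTA, 5 mM DTT, pH 7.2). Preincubated with inhibitor for 10 min at 37 °C. d,l-[3-14C]HMG-CoA (0.33 mM) and NADPH (3.0 mM) then added. [14C]mevalonate formation measured. IC50 from linear regression of % inhibition vs log concentration, ≥4 dilutions in duplicate.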

[2] = biological target: T2, 3-hydroxy-3-methylglutaryl-coenzyme A reductase (Rattus norvegicus) (UniProt P51639); assay: The compound was tested for the relative potency with respect to standard compound BMY-21950
T2 sequence (whole entry): T1 sequence (P51639 whole entry)

[3] = biological target: T1, 3-hydroxy-3-methylglutaryl-coenzyme A reductase; assay: (§1) In vitro inhibitory activity was measured against rat liver HMG-CoA reductase using [2-14C]-acetate incorporation
Procedure, shortened: (§2)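 Parenchymal hepatocytes from chow-fed male Wistar rats (180–280 g), collagenase-perfused, viability >95%. Cells held at 100 mg wet weight/2.0 mL in MEM with bicarbonate/HEPES, pH 7.4, 2% BSA, under 95% O2/5% CO2. Preincubated with inhibitor for 15 min, with DMSO at 0.5% final for lactones. [2-14C]acetate then added for 60 min at 37 °C. 14C in 3β-hydroxysterols counted.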

Rattus norvegicus [4] = species on record: Rattus norvegicus; assay: In vitro inhibitory potency for cholesterol synthesis was measured in rat adrenals; assay type: functional, Adrenal gland
Rattus norvegicus [5] = species on record: Rattus norvegicus; assay: In vitro inhibitory potency for cholesterol synthesis was measured in rat ileum; assay type: functional
Rattus norvegicus [6] = species on record: Rattus norvegicus; assay: In vitro inhibitory potency for cholesterol synthesis was measured in rat testes; assay type: functional, Testis
Procedure, shortened: (§3)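 Rat spleen and testes cell dispersions, prepared nonenzymatically. Na-salt inhibitors were preincubated with cells for 15 min under the hepatocyte conditions. [14C]acetate (45–55 μCi per μmol, 5 μCi per mL) was then incorporated for 60 min. Sterol IC50 is reported as a ratio to the IC50 in rat hepatocytes.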

Rattus norvegicus [7] = species on record: Rattus norvegicus; assay: In vitro inhibitory potency for cholesterol synthesis was measured in rat spleen; assay type: functional; procedure, shortened: as §3
Bos taurus = species on record: Bos taurus; assay: In vitro inhibitory potency for cholesterol synthesis was measured in bovine lens epithelial cell cultures
[8] = biological target: T1, 3-hydroxy-3-methylglutaryl-coenzyme A reductase; assay: as §1; remark: listed apart in the source
Procedure, shortened: as §2, with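 “counted. IC50 by regression from ≥4 concentrations; mean of n experiments.” for “counted.”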

IC50 [1]	Relative potency [2]	other results	Compound
30000 nM	0.00063		Cn1nnc(C(/C=C/[C@@H](O)C[C@@H](O)CC(=O)O)=C(c2ccc(F)cc2)c2ccc(F)cc2)n1
		IC50 [3]: 24 nM	Cn1nnnc1C(/C=C/[C@@H]1C[C@@H](O)CC(=O)O1)=C(c1ccc(F)cc1)c1ccc(F)cc1
1100 nM	0.017		CCn1nnnc1C(/C=C/[C@@H](O)C[C@@H](O)CC(=O)O)=C(c1ccc(F)cc1)c1ccc(F)cc1
	0.005		CC(C)(C)n1nnc(C(/C=C/[C@@H](O)C[C@@H](O)CC(=O)O)=C(c2ccc(F)cc2)c2ccc(F)cc2)n1 (stereo in doubt; 47) [listing 1 of 2 here]
230 nM	0.095		CC(C)C(/C=C/[C@@H](O)C[C@@H](O)CC(=O)O)=C(c1ccc(F)cc1)c1ccc(F)cc1
160 nM	0.12		Cc1cc(C(=C(/C=C/[C@@H](O)C[C@@H](O)CC(=O)O)c2nnnn2C)c2ccc(F)c(C)c2)ccc1F
330 nM	0.0058		O=C(O)C[C@H](O)C[C@H](O)/C=C/C(=C(c1ccc(F)cc1)c1ccc(F)cc1)C1N=NN=N1
190 nM	0.1		Cn1nnnc1C(/C=C/[C@@H](O)C[C@@H](O)CC(=O)O)=C(c1ccccc1)c1ccccc1
> 300000 nM	< 6e-05		CC(C)n1nnc(C(/C=C/[C@@H](O)C[C@@H](O)CC(=O)O)=C(c2ccc(F)cc2)c2ccc(F)cc2)n1
8000 nM	0.0024		N#CC(/C=C/[C@@H](O)C[C@@H](O)CC(=O)O)=C(c1ccc(F)cc1)c1ccc(F)cc1
27 nM	0.71	IC50 [3]: 32 nM; IC50 ratio (Rattus norvegicus [4]): 1; IC50 ratio (Rattus norvegicus [5]): 1.2; IC50 ratio (Rattus norvegicus [6]): 1.3; IC50 ratio (Rattus norvegicus [7]): 1.2; IC50 ratio (Bos taurus): 1.6	CC[C@H](C)C(=O)O[C@H]1C[C@@H](C)C=C2C=C[C@H](C)[C@H](CC[C@@H]3C[C@@H](O)CC(=O)O3)[C@H]21 [LOVASTATIN]
3700 nM			CC(C)(C)n1nnc(C(/C=C/[C@@H](O)C[C@@H](O)CC(=O)O)=C(c2ccc(F)cc2)c2ccc(F)cc2)n1 (stereo in doubt; 47) [listing 2 of 2 here]
19 nM			CC(C)(C)n1nnc(C(/C=C/[C@@H](O)C[C@@H](O)CC(=O)O)=C(c2ccc(F)cc2)c2ccc(F)cc2)n1 (stereo in doubt; 49) [listing 1 of 2 here]
	1		CC(C)(C)n1nnc(C(/C=C/[C@@H](O)C[C@@H](O)CC(=O)O)=C(c2ccc(F)cc2)c2ccc(F)cc2)n1 (stereo in doubt; 49) [listing 2 of 2 here]
> 300000 nM			Cn1nnnc1C(/C=C/[C@@H](O)C[C@@H](O)CC(=O)O)=C(c1ccc(F)cc1)c1ccc(F)cc1 (stereo in doubt; 48)
5700 nM	0.0033		Cn1nnnc1C(C=C=C[C@@H](O)C[C@@H](O)CC(=O)O)=C(c1ccc(F)cc1)c1ccc(F)cc1
7900 nM	0.0024		CC(/C=C/[C@@H](O)C[C@@H](O)CC(=O)O)=C(c1ccc(F)cc1)c1ccc(F)cc1
	0.43		Cn1nnnc1C(/C=C/[C@@H](O)C[C@@H](O)CC(=O)O)=C(c1ccc(F)cc1)c1ccc(F)cc1 (stereo in doubt; 3a)
43 nM		IC50 [8]: 21 nM; IC50 ratio (Rattus norvegicus [4]): 76; IC50 ratio (Rattus norvegicus [5]): 129; IC50 ratio (Rattus norvegicus [6]): 86; IC50 ratio (Rattus norvegicus [7]): 149; IC50 ratio (Bos taurus): 144	Cn1nnnc1C(/C=C/[C@@H](O)C[C@@H](O)CC(=O)[O-])=C(c1ccc(F)cc1)c1ccc(F)cc1.[Na+] (stereo in doubt; 3a)
44 nM	0.43		Cn1nnnc1C(/C=C/[C@@H](O)C[C@@H](O)CC(=O)O)=C(\c1ccccc1)c1ccc(F)cc1
1600 nM	0.012		Cc1ccc(C(=C(/C=C/[C@@H](O)C[C@@H](O)CC(=O)O)c2nnnn2C)c2ccc(C)cc2C)c(C)c1
130000 nM	0.00015		CC(C)n1nnnc1C(C=C=C[C@@H](O)C[C@@H](O)CC(=O)O)=C(c1ccc(F)cc1)c1ccc(F)cc1
1300 nM	0.015		Cc1ccc(C(=C(/C=C/[C@@H](O)C[C@@H](O)CC(=O)O)c2nnnn2C)c2ccc(C)cc2)cc1
580 nM	0.032		Cc1ccc(C(=C(/C=C/[C@@H](O)C[C@@H](O)CC(=O)O)c2nnnn2C)c2ccc(C)cc2F)c(F)c1
14000 nM	0.0014		CC(C)n1nnnc1C(/C=C/[C@@H](O)C[C@@H](O)CC(=O)O)=C(c1ccc(F)cc1)c1ccc(F)cc1
29 nM	0.67		Cc1cc(F)ccc1C(=C(/C=C/[C@@H](O)C[C@@H](O)CC(=O)O)c1nnnn1C)c1ccc(F)cc1C
200000 nM	9.1e-05		CCn1nnc(C(/C=C/[C@@H](O)C[C@@H](O)CC(=O)O)=C(c2ccc(F)cc2)c2ccc(F)cc2)n1
1400 nM	0.014		COc1ccc(C(=C(/C=C/[C@@H](O)C[C@@H](O)CC(=O)O)c2nnnn2C)c2ccc(OC)cc2)cc1
